The values below come from ChEMBL document CHEMBL2429718, “MT-Stabilizer, Dictyostatin, Exhibits Prolonged Brain Retention and Activity: Potential Therapeutic Implications” (ACS Med Chem Lett, 2013).

Molecules are shown by their SMILES. Active and inactive are the calls of the source. The calls are words filed in the database; no cut-off is given here.

The nature of data set [1]: AUC (0.5 to 16 hrs) in CD1 mouse brain at 5 mg/kg, ip administered as single dose at 4 hrs. Also on record: time 0.5-16 hr, dose 5 mg/kg, route intraperitoneal. The format is ADME, organism-based.
In data set [2] the test system is Brain. The experiment in a line: Stabilization of microtubule brain in CD1 mouse assessed as increase in acetylated alpha-tubulin at 5 mg/kg, ip administered as single dose measured after 7 days relative to vehicle-treated control. The format is functional, organism-based. Also on record: dose 5 mg/kg. In outline:
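Wild-type mice received one i.p. dose of 5 mg/kg, with DMSO as vehicle control, and 3 mice per treatment. Brains were collected 7 days later and the acetylated α-tubulin to α-tubulin ratio was measured. The mean ratio of treated mice was normalized to that of vehicle-treated mice.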

Data set [3] is described as follows: Drug uptake in CD1 mouse brain at 5 mg/kg, ip administered as single dose at 4 hrs. Format: ADME, organism-based. Also on record: dose 5 mg/kg, route intraperitoneal. Conditions: read-out: Drug uptake. In outline: (§1)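 CD1 mice received one i.p. dose of 5 mg/kg. Blood and brain were taken from groups of animals at several times after dosing, with n = 3 mice per time point, and compound levels were measured in plasma and brain. Exposure was expressed as AUC over 0.25–4 h. Concentrations at 4 h and 16 h are given as mean ± SD.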

Data set [4] is described as follows: Plasma concentration in CD1 mouse at 5 mg/kg, ip administered as single dose at 4 hrs. The format is ADME, organism-based. Further details: dose 5 mg/kg, route intraperitoneal. In outline: as §1
The nature of data set [5]: Drug uptake in CD1 mouse brain at 5 mg/kg, ip administered as single dose at 16 hrs. The following applies: read-out: Drug uptake. Further details: dose 5 mg/kg, route intraperitoneal. The format is ADME, organism-based. In outline:
as §1

Data set [6] is described as follows: (§2) Plasma concentration in CD1 mouse at 5 mg/kg, ip administered as single dose at 16 hrs. Conditions: CD1, mouse, plasma. Further details: dose 5 mg/kg, route intraperitoneal. Format: ADME, organism-based. In outline:
as §1

Data set [7] is described as follows: Fraction unbound in CD1 mouse brain at 5 mg/kg, ip administered as single dose. The format is ADME, organism-based. Further details: dose 5 mg/kg, route intraperitoneal. The following applies: in vivo.
The nature of data set [8]: AUC (0.25 to 4 hrs) in CD1 mouse plasma at 5 mg/kg, ip administered as single dose at 4 hrs. The format is ADME, organism-based. Further details: time 0.25-4 hr, dose 5 mg/kg, route intraperitoneal. Put shortly:
as §1

For data set [9], the system named is HEK293. The experiment in a line: Stabilization of microtubule in HEK293 cells assessed as increase in acetylated alpha-tubulin at 1to 10 nM after 4 hrs by ELISA. The format is cell-based. The following applies: Homo sapiens. In outline: (§3)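 In HEK293 cells, microtubule stabilization was read as compound-induced elevation of acetylated α-tubulin. Compounds were tested across a concentration series that included 1, 10 and 100 nM, with n = 4 per condition. Values are given as mean ± SEM.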
In general terms: ELISA stands for enzyme-linked immunosorbent assay.

In data set [10] the test system is HEK293. The experiment in a line: Stabilization of microtubule in HEK293 cells assessed as increase in acetylated alpha-tubulin after 4 hrs by ELISA. The format is cell-based. Conditions: Homo sapiens. Put shortly: as §3
Data set [11] deals with Plasma. As to the kind of experiment: Fraction unbound in CD1 mouse plasma at 5 mg/kg, ip dministered as single dose. The format is ADME, organism-based. Also on record: dose 5 mg/kg, route intraperitoneal. The following applies: in vivo.
Data set [12] in a line: AUC (0.25 to 4 hrs) in CD1 mouse brain at 5 mg/kg, ip administered as single dose at 4 hrs. Format: ADME, organism-based. Further details: time upper 4 hr, time lower 0.25 hr, dose 5 mg/kg, route intraperitoneal. Put shortly: as §1
Data set [13] concerns HEK293. As to the kind of experiment: Stabilization of microtubule in HEK293 cells assessed as increase in acetylated alpha-tubulin at 100 nM after 4 hrs by ELISA. Format: cell-based. Conditions: Homo sapiens. In outline: as §3
Data set [14] has as its system Plasma. Described as §2. Format: ADME, organism-based. The following applies: mouse, in vivo, 16 h, BLD = below limit of detection. Also on record: dose 5 mg/kg, route intraperitoneal. In outline: as §1

What is called AUC(0-t) is the area under the concentration-time curve up to a stated or last time point. In [1], `C=C/C=C\[C@H](C)[C@@H]1OC(=O)/C=C\C=C\[C@@H](C)[C@@H](O)C[C@H](O)/C=C\[C@H](C)[C@H](O)[C@@H](C)C[C@@H](C)CC[C@@H](O)[C@@H]1C` [DICTYOSTATIN] came in with an AUC(0-t) of 6240 nM·h. The result in data set [2] and in [9] was Active. Besides, the values for the concentration at 4 h in data set [3] and in data set [4] were 0.412 µM and 0.083 µM, respectively. Also, the concentration at 16 h in data set [5] was determined as 0.383 µM; in data set [6], 0.077 µM. The results for the Fu in data set [7] and in data set [11] were 0.5% and 0.9%, respectively. The AUC(0-t) at 4 h in data set [8] amounted to 5540 nM·h. In addition, the Activity result in data set [10] is “Dose-dependent effect”.
With `C=C/C=C\[C@H](C)[C@H](OC(N)=O)[C@@H](C)[C@H](O)[C@@H](C)C/C(C)=C\[C@H](C)[C@@H](O)[C@@H](C)/C=C\[C@@H](O)C[C@@H]1OC(=O)[C@H](C)[C@@H](O)[C@H]1C` [DISERMOLIDE], the AUC(0-t) at 4 h in data set [12] worked out at 112 nM·h; in [8], 439 nM·h. In addition, the Activity entry in [10] was “Dose-dependent effect”.
Consider `C/C1=C/C[C@@H](/C(C)=C/c2csc(C)n2)OC(=O)C[C@H](O)C(C)(C)C(=O)[C@H](C)[C@@H](O)[C@@H](C)CCC1` [EPOTHILONE D], for which the figures for the concentration at 4 h in data set [3] and in [4] were 0.161 µM and 0.019 µM, respectively. For the same molecule, the concentration at 16 h in data set [5] worked out at 0.111 µM. Besides, the outcome in [13] was Active. Also, in data set [14], the Cp result was “BLD”. Further, the Activity entry in data set [10] is “Dose-dependent effect”.
